Laboratory results as given in ChEMBL document CHEMBL2203129, “Structure-activity relationship studies of naphthol AS-E and its derivatives as anticancer agents by inhibiting CREB-mediated gene transcription” (Bioorg Med Chem, 2012).
Calls of active or inactive are those of the source. The rule behind the calls is not given here.

Tests used:
MCF7 [1] = assay: Growth inhibition of human MCF7 cells after 72 hrs by MTT assay; format: functional; settings: MCF7, 72 h
[2] = Inhibition of KIX domain of CBP interaction with KID domain of CREB after 20-24 hrs by Renilla luciferase complementation assay
In short: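 RLucC-KIX (20 ng) and KID-RLucN lysate (1.0 µg) per reaction in Renilla lysis buffer with compound, incubated at 4 °C for 20–24 h; residual luminescence read with benzyl-coelenterazine in PBS pH 7.4.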

[3] = Inhibition of CREB-mediated gene transcription in human HEK293T cells by renilla luciferase reporter assay; format: cell-based; settings: HEK-293T
In short: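 HEK 293T cells transfected with pCRE-RLuc, replated after 3 h and attached overnight; compound added, then forskolin (final 10 µM) 30 min later; 5 h at 37 °C.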

A549 [4] = assay: Growth inhibition of human A549 cells after 72 hrs by MTT assay; format: functional; settings: A549, 72 h
MDA-MB-468 = assay: Growth inhibition of human MDA-MB-468 cells after 72 hrs by MTT assay; format: functional; settings: MDA-MB-468, 72 h
MDA-MB-231 = assay: Growth inhibition of human MDA-MB-231 cells after 72 hrs by MTT assay; format: functional; settings: MDA-MB-231, 72 h
MCF7 [5] = assay: Cytotoxicity against human MCF7 cells expressing wild type CREB assessed as reduction in cell proliferation at 10 to 50 uM after 48 hrs by MTT assay; format: functional, cell-based
In short: (§1)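 MCF-7 cells stably transfected with Flag-tagged VP16-CREB (G418 2 mg/mL selection; expression checked by anti-FLAG blot) alongside parental MCF-7. Compound at indicated concentrations in triplicate for 48 h; live cells quantified with MTT reagent; Student's t-test.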

MCF7 [6] = assay: Cytotoxicity against human MCF7 cells expressing VP16-CREB mutant assessed as reduction in cell proliferation at 10 to 50 uM after 48 hrs by MTT assay; format: functional, cell-based; in short: as §1
A549 [7] = assay: Induction of apoptosis in human A549 cells assessed as viable cells at 5 uM after 48 hrs by Annexin V-FITC/PI staining based flow cytometry (reference value: 91.6%); format: functional; settings: A549, 48 h, read-out: Activity
A549 [8] = assay: Induction of apoptosis in human A549 cells assessed as early apoptotic cells at 7.5 uM after 48 hrs by Annexin V-FITC/PI staining based flow cytometry (reference value: […]); format: functional
A549 [9] = assay: Induction of apoptosis in human A549 cells assessed as early apoptotic cells at 10 uM after 48 hrs by Annexin V-FITC/PI staining based flow cytometry (reference value: […]); format: functional
A549 [10] = assay: Induction of apoptosis in human A549 cells assessed as necrotic cells at 5 uM after 48 hrs by Annexin V-FITC/PI staining based flow cytometry (reference value: 1.5%); format: functional
A549 [11] = assay: Induction of apoptosis in human A549 cells assessed as PARP cleavage at 5 to 10 uM after 48 hrs by Western blot analysis; format: functional, cell-based
In short: (§2)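 Exponentially growing A549 cells treated 48 h; washed in cold PBS, lysed in NP-40 buffer (50 mM Tris pH 8.0, 5 mM EDTA, 150 mM NaCl, 1 mM DTT, 0.5% NP-40) with 8 M urea. Equal protein on 10% SDS-PAGE, PVDF transfer, antibody detection; GAPDH loading control.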

A549 [12] = assay: Induction of apoptosis in human A549 cells assessed as late apoptotic cells at 10 uM after 48 hrs by Annexin V-FITC/PI staining based flow cytometry (reference value: 2.98%); format: functional
HMEC = assay: Cytotoxicity against HMEC assessed as effect on cell viability at less than or equal to 10 uM after 48 hrs by trypan blue exclusion assay; format: cell-based; settings: human
In short: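 HMEC grown in MEGM complete medium, switched to DMEM with 10% FBS and penicillin/streptomycin on the day of treatment; compound added at various concentrations, triplicate, 48 h at 37 °C, 5% CO2. Live cells counted by trypan blue exclusion; one-way ANOVA.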

[13] = target: Cellular tumor antigen p53 (Homo sapiens) (UniProt P04637); assay: Inhibition of p53 in human A549 cells assessed as effect on p21 gene expression at 1 to 10 uM after 4 hrs by quantitative RT-PCR analysis; format: cell-based
Sequence of Cellular tumor antigen p53 (Homo sapiens) (P04637 whole entry, looked up): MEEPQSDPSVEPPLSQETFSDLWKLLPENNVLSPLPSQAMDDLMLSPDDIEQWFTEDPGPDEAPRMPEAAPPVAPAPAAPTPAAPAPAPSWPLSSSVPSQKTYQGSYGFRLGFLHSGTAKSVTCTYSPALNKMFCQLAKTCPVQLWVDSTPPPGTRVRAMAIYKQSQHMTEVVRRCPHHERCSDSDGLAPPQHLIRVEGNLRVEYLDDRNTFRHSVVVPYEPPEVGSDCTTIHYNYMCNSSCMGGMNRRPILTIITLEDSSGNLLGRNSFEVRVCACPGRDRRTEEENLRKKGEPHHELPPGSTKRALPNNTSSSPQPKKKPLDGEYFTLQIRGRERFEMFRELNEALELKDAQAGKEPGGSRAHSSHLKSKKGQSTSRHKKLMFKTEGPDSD
In short: (§3)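 A549 cells treated in duplicate for 4 h; total RNA DNase-treated (37 °C, 30 min), reverse-transcribed with random hexamers; qPCR with SYBR Green normalized to HPRT; one-way ANOVA.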

A549 [14] = assay: Induction of apoptosis in human A549 cells assessed as viable cells at 10 uM after 48 hrs by Annexin V-FITC/PI staining based flow cytometry (reference value: 91.6%); format: functional; settings: A549, 48 h, read-out: Activity
[15] = target: Cellular tumor antigen p53 (Homo sapiens) (UniProt P04637); assay: Inhibition of p53 transfected in HEK293T cells assessed as gene transcription after 5 hrs by Renilla luciferase reporter assay; format: cell-based; settings: HEK-293T
A549 [16] = assay: Induction of apoptosis in human A549 cells assessed as late apoptotic cells at 7.5 uM after 48 hrs by Annexin V-FITC/PI staining based flow cytometry (reference value: 2.98%); format: functional
A549 [17] = assay: Inhibition of CREB in human A549 cells assessed as reduction in Bcl-2 gene expression at 1 to 10 uM after 4 hrs by quantitative RT-PCR analysis; format: cell-based; in short: as §3
A549 [18] = assay: Induction of apoptosis in human A549 cells assessed as necrotic cells at 7.5 uM after 48 hrs by Annexin V-FITC/PI staining based flow cytometry (reference value: 1.5%); format: functional
HFF = assay: Cytotoxicity against human HFF cells assessed as effect on cell viability at 5 to 10 uM after 48 hrs by trypan blue exclusion assay; format: cell-based
In short: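 HFF cells (maintained in DMEM, 10% FBS, 37 °C, 5% CO2) exposed to increasing compound concentrations in triplicate for 48 h; live cells counted by trypan blue exclusion.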

A549 [19] = assay: Inhibition of CREB in human A549 cells assessed as reduction in VEGF level at 2.5 to 10 uM after 24 hrs by ELISA; format: cell-based
In short: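 A549 cells treated in duplicate for 24 h; VEGF in culture medium measured by ELISA and normalized to medium protein concentration; one-way ANOVA.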

[20] = target: Cellular tumor antigen p53 (Homo sapiens) (UniProt P04637); assay: Inhibition of p53 in human A549 cells assessed as effect on p21 protein expression at 5 to 10 uM after 48 hrs by Western blot analysis; format: cell-based; in short: as §2
MCF7 [21] = assay: Cytotoxicity against human MCF7 cells expressing VP16-CREB mutant assessed as effect on cell proliferation at 0.5 to 10 uM after 48 hrs by MTT assay; format: functional, cell-based; in short: as §1
A549 [22] = assay: Induction of apoptosis in human A549 cells assessed as early apoptotic cells at 5 uM after 48 hrs by Annexin V-FITC/PI staining based flow cytometry (reference value: […]); format: functional
A549 [23] = assay: Induction of apoptosis in human A549 cells assessed as late apoptotic cells at 5 uM after 48 hrs by Annexin V-FITC/PI staining based flow cytometry (reference value: 2.98%); format: functional
A549 [24] = assay: Inhibition of CREB in human A549 cells assessed as reduction in VEGF gene expression at 10 uM after 4 hrs by quantitative RT-PCR analysis; format: cell-based
A549 [25] = assay: Induction of apoptosis in human A549 cells assessed as viable cells at 7.5 uM after 48 hrs by Annexin V-FITC/PI staining based flow cytometry (reference value: 91.6%); format: functional; settings: A549, 48 h, read-out: Activity
A549 [26] = assay: Inhibition of CREB in human A549 cells assessed as reduction in Bcl-2 protein expression at 5 to 10 uM after 48 hrs by Western blot analysis; format: cell-based; in short: as §2
MCF7 [27] = assay: Cytotoxicity against human MCF7 cells expressing wild type CREB assessed as reduction in cell proliferation at 0.5 to 10 uM after 48 hrs by MTT assay; format: functional, cell-based; in short: as §1
A549 [28] = assay: Induction of apoptosis in human A549 cells assessed as necrotic cells at 10 uM after 48 hrs by Annexin V-FITC/PI staining based flow cytometry (reference value: 1.5%); format: functional

O=C(Nc1cnccn1)c1cc2ccccc2cc1O
GI50 (MCF7 [1]): 17.9 µM | IC50 [2]: 20.3 µM | IC50 [3]: > 50 µM | GI50 (A549 [4]): 33.2 µM | GI50 (MDA-MB-468): 37.6 µM | GI50 (MDA-MB-231): > 100 µM

O=C(Nc1ccc(O)cc1)c1cc2ccccc2cc1O
GI50 (MCF7 [1]): 9.52 µM | IC50 [2]: 28.2 µM | IC50 [3]: 40.5 µM | GI50 (A549 [4]): 28.1 µM | GI50 (MDA-MB-468): 65.3 µM | GI50 (MDA-MB-231): > 100 µM

Nc1ccc(NC(=O)c2cc3ccccc3cc2O)cc1
GI50 (MCF7 [1]): 28 µM | IC50 [2]: 25.4 µM | IC50 [3]: > 50 µM | GI50 (A549 [4]): 51.6 µM | GI50 (MDA-MB-468): 57.1 µM | GI50 (MDA-MB-231): > 100 µM

CN(C(=O)c1cc2ccccc2cc1O)c1ccc(Cl)cc1
Activity (MCF7 [5]): Active | Activity (MCF7 [6]): Active

O=C(Nc1ccccn1)c1cc2ccccc2cc1O
GI50 (MCF7 [1]): 6.25 µM | IC50 [2]: 1.69 µM | IC50 [3]: > 50 µM | GI50 (A549 [4]): 75.8 µM | GI50 (MDA-MB-468): 5.69 µM | GI50 (MDA-MB-231): 44.2 µM

O=C(Nc1ccc(Cl)cc1)c1cc2ccccc2cc1O
viability at 5 µM (A549 [7]): 89.1% | Activity (A549 [8]): 10.1% | Activity (A549 [9]): 19.4% | Activity (A549 [10]): 1.36% | Activity (A549 [11]): Active | GI50 (MCF7 [1]): 2.81 µM | Activity (A549 [12]): 4.2% | Activity (HMEC): Non-toxic | inhibition [13]: inactive | viability at 10 µM (A549 [14]): 75.9% | IC50 [2]: 2.9 µM | inhibition [15]: inactive | Activity (A549 [16]): 2.9% | inhibition (A549 [17]): Active | Activity (A549 [18]): 1.42% | Activity (HFF): Non-toxic | inhibition (A549 [19]): Active | IC50 [3]: 2.29 µM | GI50 (A549 [4]): 2.9 µM | GI50 (MDA-MB-468): 1.46 µM | inhibition [20]: inactive | Activity (MCF7 [21]): inactive | Activity (A549 [22]): 6.5% | Activity (A549 [23]): 3.06% | inhibition (A549 [24]): Active | GI50 (MDA-MB-231): 2.35 µM | viability at 7.5 µM (A549 [25]): 85.6% | inhibition (A549 [26]): Active | Activity (MCF7 [27]): Active | Activity (A549 [28]): 0.58%

O=C(Nc1ccc(F)c(Cl)c1)c1cc2ccccc2cc1O
GI50 (MCF7 [1]): 6.86 µM | IC50 [2]: 5.13 µM | IC50 [3]: 2.29 µM | GI50 (A549 [4]): 3.65 µM | GI50 (MDA-MB-468): 0.85 µM | GI50 (MDA-MB-231): 2.2 µM

O=C(Nc1ccc(C(F)(F)F)cc1)c1cc2ccccc2cc1O
GI50 (MCF7 [1]): 3.62 µM | IC50 [2]: > 50 µM | IC50 [3]: 6.75 µM | GI50 (A549 [4]): 4.15 µM | GI50 (MDA-MB-468): 63.3 µM | GI50 (MDA-MB-231): 64.2 µM
